In series [1] the target is T1, Polyunsaturated fatty acid 5-lipoxygenase (Rattus norvegicus, UniProt P12527).
T1 sequence (P12527 whole entry): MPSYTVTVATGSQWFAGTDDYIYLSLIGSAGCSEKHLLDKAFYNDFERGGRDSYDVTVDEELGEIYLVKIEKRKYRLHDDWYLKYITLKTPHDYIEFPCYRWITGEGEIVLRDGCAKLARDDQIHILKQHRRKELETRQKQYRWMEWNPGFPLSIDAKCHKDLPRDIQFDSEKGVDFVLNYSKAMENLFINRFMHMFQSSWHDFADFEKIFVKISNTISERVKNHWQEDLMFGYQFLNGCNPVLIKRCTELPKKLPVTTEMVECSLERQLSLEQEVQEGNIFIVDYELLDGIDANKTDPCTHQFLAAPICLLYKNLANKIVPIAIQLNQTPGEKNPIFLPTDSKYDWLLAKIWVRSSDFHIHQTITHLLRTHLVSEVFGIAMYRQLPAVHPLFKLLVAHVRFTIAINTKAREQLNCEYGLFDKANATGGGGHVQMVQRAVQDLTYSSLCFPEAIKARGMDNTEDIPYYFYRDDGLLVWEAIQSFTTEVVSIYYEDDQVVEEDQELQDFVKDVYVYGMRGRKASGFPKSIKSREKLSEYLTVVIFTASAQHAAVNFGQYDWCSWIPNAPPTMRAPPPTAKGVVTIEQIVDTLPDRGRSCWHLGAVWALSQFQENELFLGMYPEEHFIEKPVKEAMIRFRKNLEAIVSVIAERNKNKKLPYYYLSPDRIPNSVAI
As to the kind of experiment: Inhibitory concentration to inhibit 5-lipoxygenase in the rat. The procedure, abridged:
(§1)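 Rat PMN assay, measuring 5-lipoxygenase and cyclooxygenase activity. IC50 values are in μM.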

The nature of series [2]: Disassociation constant was determined. Type of series: ADME. In a few lines:
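Isolated guinea pig trachea, pretreated with indomethacin and L-cysteine, contracted with LTD4. Antagonism was expressed as a pKB value.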

The subject of series [3] is Cavia porcellus. As to the kind of experiment: Inhibition of ovalbumin-induced bronchoconstriction when compound was administered intraduodenally at a dose of 50 mg/kg in guinea pig. Type of series: functional. The note with it: route intraduodenal. In a few lines:
(§2)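 Single-dose screen in guinea pigs, with n animals per group. Significance versus control used a two-tailed Student's t test (p < 0.05), or one-way ANOVA with contrasts based on each treatment's difference from its own control mean.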

Series [4] deals with Cavia porcellus. Kind of series: Inhibitory dose of the intraduodenally administered compound (10 min before giving agonist)that produced a 50% inhibition of ovalbumin induced bronchoconstriction in guinea pigs. Type of series: functional. The note with it: intraduodenal, read-out: ID50 (the source's name). The procedure, abridged:
(§3)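 Guinea pigs, intraduodenal dosing, with LTD4 or ovalbumin challenge. ID50 is the dose of antagonist giving 50% inhibition of the induced bronchoconstriction.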

In series [5] the test system is Cavia porcellus. Kind of series: Inhibitory dose of the intragastrically administered compound (120 min before giving agonist) that produced a 50% inhibition of leukotriene D4 induced bronchoconstriction in guinea pigs. Type of series: functional. The note with it: po, read-out: ID50 (the source's name). In a few lines: (§4)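 Guinea pigs, awake, dosed intragastrically 120 min before agonist challenge (95 min before anesthetic). The LTD4 challenge was given intravenously; ovalbumin served as antigen. ID50 is the dose giving 50% inhibition of LTD4- or ovalbumin-induced bronchoconstriction.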

The subject of series [6] is Cavia porcellus. Kind of series: Inhibitory dose of the intragastrically administered compound (120 min before giving agonist) that produced a 50% inhibition of ovalbumin induced bronchoconstriction in guinea pigs. Type of series: functional. The note with it: po, read-out: ID50 (the source's name). The procedure, abridged: as §4
Series [7] has as its system Cavia porcellus. Kind of series: Relative inhibitor potency of the intraduodenally administered compound with Wy-48,252 against leukotrien D4 induced bronchoconstriction in guinea pigs. Type of series: functional.
Series [8] concerns Cavia porcellus. As to the kind of experiment: Relative inhibitor potency of the intraduodenally administered compound with Wy-48,252 against lovalbumininduced bronchoconstriction in guinea pigs. Type of series: functional.
Series [9] has as its system Cavia porcellus. Kind of series: Relative inhibitor potency of the intragastrically administered compound with Wy-48,252 against leukotriene D4 induced bronchoconstriction in guinea pigs. Type of series: functional. In a few lines:
(§5)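 Intragastric dosing of awake guinea pigs 120 min before agonist (95 min before anesthetic), with LTD4 or ovalbumin challenge.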

Series [10] relates to Cavia porcellus. As to the kind of experiment: Inhibitory dose of intraduodenally administered compound (10 min before giving agonist) that produced a 50% inhibition of leukotriene D4 induced bronchoconstriction in guinea pig. Type of series: functional. The note with it: intraduodenal, read-out: ID50 (the source's name). The procedure, abridged: as §3
For series [11], the system named is Cavia porcellus. As to the kind of experiment: Relative inhibitor potency of the intragastrically administered compound with Wy-48,252 against ovalbumin induced bronchoconstriction in guinea pigs. Type of series: functional. The procedure, abridged:
as §5

Series [12] concerns Cavia porcellus. As to the kind of experiment: Inhibition of ovalbumin-induced bronchoconstriction when compound was administered perorally at a dose of 50 mg/kg in guinea pig. Type of series: functional. The note with it: route oral. The procedure, abridged: as §2
The test system of series [13] is Mus musculus. Kind of series: Percent inhibition of TPA-induced inflammation at 1 mg/ear in the mouse ear edema. Type of series: functional.
Series [14] concerns the target T2, Cyclooxygenase (Rattus norvegicus, UniProt P35355+Q63921).
T2 sequence (P35355 whole entry): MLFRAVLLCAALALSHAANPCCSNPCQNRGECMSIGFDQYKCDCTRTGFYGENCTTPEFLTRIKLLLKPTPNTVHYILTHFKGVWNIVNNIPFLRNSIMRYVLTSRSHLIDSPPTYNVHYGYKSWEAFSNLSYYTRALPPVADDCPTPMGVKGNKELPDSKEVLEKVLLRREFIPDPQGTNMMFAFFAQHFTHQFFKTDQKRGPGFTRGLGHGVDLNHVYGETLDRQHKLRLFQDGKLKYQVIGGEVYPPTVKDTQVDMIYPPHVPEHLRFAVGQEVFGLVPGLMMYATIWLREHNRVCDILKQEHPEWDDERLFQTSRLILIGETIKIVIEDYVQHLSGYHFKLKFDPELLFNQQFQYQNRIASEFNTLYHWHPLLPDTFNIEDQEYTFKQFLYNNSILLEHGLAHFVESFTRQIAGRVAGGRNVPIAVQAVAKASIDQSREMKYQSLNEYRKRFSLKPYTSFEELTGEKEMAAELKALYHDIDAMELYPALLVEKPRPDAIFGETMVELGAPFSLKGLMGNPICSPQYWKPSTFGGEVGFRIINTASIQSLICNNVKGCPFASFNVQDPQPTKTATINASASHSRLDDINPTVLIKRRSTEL
T2 sequence (Q63921 whole entry): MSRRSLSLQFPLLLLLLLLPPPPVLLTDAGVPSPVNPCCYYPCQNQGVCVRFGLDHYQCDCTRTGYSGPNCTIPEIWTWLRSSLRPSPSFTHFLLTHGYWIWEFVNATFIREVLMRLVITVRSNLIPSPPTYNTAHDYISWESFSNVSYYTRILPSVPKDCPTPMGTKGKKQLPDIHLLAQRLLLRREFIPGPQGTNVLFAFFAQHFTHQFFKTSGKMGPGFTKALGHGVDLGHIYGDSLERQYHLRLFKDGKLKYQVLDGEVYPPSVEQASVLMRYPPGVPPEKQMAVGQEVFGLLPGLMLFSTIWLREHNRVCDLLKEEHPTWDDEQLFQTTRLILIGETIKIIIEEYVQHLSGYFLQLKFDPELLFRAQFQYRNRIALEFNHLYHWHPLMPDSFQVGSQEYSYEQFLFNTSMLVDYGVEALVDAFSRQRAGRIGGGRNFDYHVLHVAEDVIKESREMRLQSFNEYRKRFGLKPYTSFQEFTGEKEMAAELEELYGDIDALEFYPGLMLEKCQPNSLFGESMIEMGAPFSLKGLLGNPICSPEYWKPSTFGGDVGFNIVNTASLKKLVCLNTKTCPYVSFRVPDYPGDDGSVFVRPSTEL
As to the kind of experiment: Inhibitory concentration to inhibit Prostaglandin G/H synthase in the rat. Type of series: protein assay. In a few lines: as §1

For series [15], the system named is Rattus norvegicus. Kind of series: Percent inhibition of compound (50 mg/kg) in the rat carrageenan paw edema assay. Type of series: functional. In a few lines:
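Rat carrageenan paw edema, with compound given intragastrically. Read-out is percent inhibition of edema.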
For orientation: Carrageenan injected into the paw causes an acute inflammation.

For series [16], the system named is Cavia porcellus. Kind of series: Inhibition of Leukotriene D4 induced bronchoconstriction in guinea pig by 50 mg/kg i.d. The note with it: at 50 mg/kg.
The subject of series [17] is Cavia porcellus. Kind of series: Inhibitory dose of the intraduodenally administered compound (10 min before giving agonist) that produced a 50% inhibition of ovalbumin induced bronchoconstriction in guinea pigs. Type of series: functional. The note with it: intraduodenal, read-out: ID50 (the source's name). In a few lines: as §3
The subject of series [18] is Cavia porcellus. Kind of series: Relative inhibitor potency of the intraduodenally administered compound with Wy-48,252 against ovalbumin induced bronchoconstriction in guinea pigs. Type of series: functional.
The test system of series [19] is Cavia porcellus. As to the kind of experiment: Inhibitory dose of the intraduodenally administered compound (10 min before giving agonist) that produced a 50% inhibition of leukotriene D4 induced bronchoconstriction in guinea pigs. The note with it: intraduodenal, read-out: ID50 (the source's name). Type of series: functional. The procedure, abridged: as §3
Series [20] in a line: Dissociation constant was determined. Type of series: physicochemical. In a few lines: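 Isolated guinea pig trachea pretreated with indomethacin and L-cysteine, then contracted with LTD4. Antagonism of the LTD4-induced contraction was expressed as a pKB value.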
For series [21], the system named is Cavia porcellus. Kind of series: Inhibition of Leukotriene D4 induced bronchoconstriction when compound was administered perorally at a dose of 25 mg/kg in guinea pig. Type of series: functional. The note with it: route oral. The procedure, abridged: as §2
In series [22] the test system is Cavia porcellus. Kind of series: Inhibition of ovalbumin-induced bronchoconstriction when compound was administered intraduodenally at a dose of 10 mg/kg in guinea pig. Type of series: functional. The note with it: route intraduodenal. The procedure, abridged:
as §2

Series [23] can be described thus: Binding studies using tritium-labelled leukotriene D4. Also on record: species or system Cavia porcellus.
Series [24] has as its system Mus musculus. Kind of series: Compound was administered intragastrically and tested in a mouse ear edema assay; Inactive. Type of series: functional, organism-based.
Series [25] relates to Rattus norvegicus. As to the kind of experiment: Compound at 100 mg/kg was administered intragastrically and tested in a rat carrageenan paw edema assay. Type of series: functional. The note with it: po, route intragastric.
Series [26] deals with Cavia porcellus. Kind of series: Inhibition of ovalbumin-induced bronchoconstriction when compound was administered perorally at a dose of 25 mg/kg in guinea pig. The note with it: route oral. Type of series: functional. In a few lines:
as §2

For series [27], the species on record is Cavia porcellus. As to the kind of experiment: Activity against leukotriene C4-induced contraction of guinea pig trachea, in the presence of glutathione.
For series [28], the system named is Cavia porcellus. Kind of series: Inhibition of ovalbumin-induced bronchoconstriction when compound was administered intraduodenally at a dose of 25 mg/kg in guinea pig. Type of series: functional. The note with it: route intraduodenal. In a few lines: as §2

This is an account of results in ChEMBL document CHEMBL1124479, “N-[(arylmethoxy)phenyl] and N-[(arylmethoxy)naphthyl] sulfonamides: potent orally active leukotriene D4 antagonists of novel structure” (J Med Chem, 1989).

Activity calls are given as the source filed them. No cut-off for these calls is given here.

Take `O=S(=O)(Nc1ccc2ccc(OCc3ccc4ccccc4n3)cc2c1)C(F)(F)F`: the IC50 in series [1] came out at 230 nM; in [14] it was 11900 nM. In series [2], this compound showed a pKB of 7.04. For the same compound, the inhibition in vivo at 50 mg/kg in [3] is 86%; in series [12], 83%. The ED50 in series [4] amounted to 0.46 mg/kg; in series [5], 0.25 mg/kg; in [6] it was 6.1 mg/kg; in [10] it was 1.4 mg/kg. The Relative inhibitor potency was 4 in [7], 41 in [8], 128 in series [9] and 6 in series [11]. The Inhibition is given as 34% in series [13] and 63% in series [15]. In series [16], this compound displayed an inhibition of 99%.
In the case of `CCCc1c(OCCCCc2nnn[nH]2)ccc(C(C)=O)c1O` [TOMELUKAST], the ED50 in series [17] is 19 mg/kg; in series [5] it was 32 mg/kg; in series [6], 38 mg/kg; in series [19], 6 mg/kg. For the same compound, the Relative inhibitor potency in [7], in [18], in series [9] and in [11] was 1 in each case.
Consider `O=S(=O)(Nc1cccc(OCc2ccc3ccccc3n2)c1)C(F)(F)F` [RITOLUKAST], for which the IC50 was found to be 4600 nM in series [1] and 3300 nM in [14]. In series [20], this compound registered a pKB of 7.7. For the same compound, the results for the inhibition in vivo at 25 mg/kg in series [21] and in [26] were 100% and 69%, respectively. Further, in series [22], the inhibition in vivo at 10 mg/kg came to 73%. Moreover, the ED50 in series [17] was found to be 3 mg/kg; in series [5], 0.1 mg/kg; in series [6], 0.6 mg/kg; in series [19], 0.3 mg/kg. In series [23], this compound registered a Kd of 35 nM. The inhibition result in [24] is “inactive”. In series [25], at 100 mg/kg the inhibition in vivo was 20%. Besides, the Dose in series [27] was 30 µM.
As for `O=S(=O)(Nc1cccc(OCc2ncc3ccccc3n2)c1)C(F)(F)F`, the inhibition in vivo at 25 mg/kg came out at 97% in series [21], 78% in series [28] and 23% in series [26].

The IC50 is the concentration that inhibits the measured activity by half. A low value points to higher potency. The pKB is the negative decadic logarithm of the KB, by convention in mol/L. Read a high pKB as a small KB. Broadly, the inhibition in vivo is the share of the control response that was lost under treatment. What is called Inhibition is the share of the control response that was lost under treatment. The inhibition is the change of the read-out against control, counted positive when it falls. What is called Kd is the equilibrium constant for the complex coming apart. A lower Kd goes with a tighter complex.
